UPR XBP1 act = adaptive UPR (XBP1) activation; activation, % at 20 µM; 330,000 compounds, 0.33% hits; AID 463104; CHO-XBP1 luciferase reporter, IRE1-XBP1 UPR activation, luminescence; percent of tunicamycin response, DMSO as zero;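 active means versus positive control, 20 µM dose yields 30% or more activation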
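Signal: luciferase luminescence; Assay system: CHO-XBP1 luciferase reporter cells; Amount: one thousand reporter cells per well; Dosing: 20 µM single concentration, DMSO 1%; Benchmarks: high control tunicamycin 10 µg/mL final, low control DMSO vehicle only; Schedule: 6 h compound exposure at 37 °C, 5% CO2; Evaluation: percent activation relative to tunicamycin reference.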
tim10-1 inh = growth inhibitors of tim10-1 mutant yeast; inhibition, % at 20 µM; 330,000 compounds, 2.2% hits; AID 463190; S. cerevisiae tim10-1 ts strain growth, BacTiter-Glo, 24 h;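 active means inhibition of at least 40%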;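 further: mutant grown at 25 °C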
tim23-1 inh = tim23-1 yeast growth inhibition | S. cerevisiae tim23-1 growth, BacTiter-Glo luminescence, 24 h | inhibition, % at 20 µM | 330,000 compounds, 1.3% hits | AID 463212;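 active means growth inhibition of the mutant yeast at or above 50%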;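 further: temperature-sensitive mutant grown at 25 °C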
TIM10 inh = growth inhibitors of TIM10 yeast strain; S. cerevisiae TIM10 strain growth, BacTiter-Glo luminescence, 24 h; inhibition, % at 10 µM; 330,000 compounds, 1.4% hits;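 active means inhibition of 40% or more at the single tested concentration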;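 further: wild-type TIM10 isogenic control strain grown at permissive 25 °C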
UPR CHOP act = apoptotic UPR (CHOP) activation; CHO-CHOP luciferase reporter, luminescence; percent of tunicamycin response over DMSO baseline; activation, % at 10 µM; 330,000 compounds, 0.34% hits;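 active means at 10 µM dose, activation of 40% or more, normalized to positive control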
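Material: CHO-CHOP cells, stable luciferase reporter of PERK-eIF2a-CHOP signalling; quantity: 500 reporter cells seeded per well; buffer or medium: F12 medium containing 10% fetal bovine serum; compound: one dose, 10 µM in 0.5% DMSO; incubation: 6 h compound treatment, 37 °C; measured by: Steady-Glo luciferase luminescence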
tim10-1 conf = tim10-1 yeast growth inhibition, confirmed | inhibition, % at 20 µM | S. cerevisiae tim10-1 ts strain growth, BacTiter-Glo, 24 h | shares compounds with tim10-1 inh | AID 463213 | 7,400 compounds, 56% hits;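 active means inhibition of yeast growth at or above a set limit in either of two repeat tests at 20 µM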;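 further: tim10-1 mutant grown at permissive 25 °C to find synthetic lethal compounds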
TIM10 conf = TIM10 yeast growth inhibition, confirmed | shares compounds with TIM10 inh | S. cerevisiae tim10 strain growth, BacTiter-Glo luminescence, 24 h | inhibition, % at 10 µM | 4,600 compounds, 63% hits | AID 463215;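 active means inhibition of yeast growth at or above a set limit in either of two replicates at 10 µM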; further: this counterscreen used the strain with wild-type TIM10
tim23-1 conf = confirmation of tim23-1 mutant yeast growth inhibitors; shares compounds with tim23-1 inh; S. cerevisiae tim23-1 growth, BacTiter-Glo luminescence, 24 h; inhibition, % at 20 µM; 4,400 compounds, 83% hits; AID 463218;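 active means inhibition above about 39% in either of two replicate wells at 20 µM, limit read from the data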;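 further: temperature-sensitive tim23-1 mutant grown at 25 °C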
A number is an active result; – = inactive; · = not tested or not shown. Shown are actives, neighbours in structure and some others; about 3.9% of the full set was active somewhere.

SMILES	UPR XBP1 act	tim10-1 inh	tim23-1 inh	TIM10 inh	UPR CHOP act	tim10-1 conf	others
O=C(O)c1ccccc1-c1ccc(C=C2C(=O)N(c3ccccc3)C(=S)N(c3ccccc3)C2=O)o1	–	43.0	–	–	–	38.7
CCC(C)OC(=O)c1c(N)n(Cc2cccs2)c2nc3ccccc3nc12 (configuration not stated)	–	–	–	–	–	·
N#CC(C#N)=Cc1ccc(N2CCCC2)cc1	–	41.3	–	–	–	–
Cc1c2ccncc2c(C)c2c1[nH]c1ccccc12	–	62.9	56.4	57.3	–	–	TIM10 conf=69.6;tim23-1 conf=62.4
COC(=O)C1=C(c2ccc(OC(F)(F)F)cc2)C[C@@H]2CC[C@H]1N2C(=O)NC1CC1	–	–	–	–	–	·
CN1CCCN(C(=O)COc2ccc(F)cc2F)CC1	–	–	–	–	–	·
COc1ccc(C[C@H]2NC[C@H](O)[C@H]2OC(C)=O)cc1	–	72.7	–	75.0	–	69.5	TIM10 conf=81.0
CCC/C=N/O	–	–	–	–	–	·
N/C(=N\[N+](=O)[O-])N1CCN(C(=O)OC2CCCC2)CC1	–	–	–	–	–	·
C[C@H]1C[C@@H](C)C(=O)[C@@H]([C@H](O)CC2CC(=O)NC(=O)C2)C1	–	58.3	77.1	72.1	–	–	TIM10 conf=62.9;tim23-1 conf=–
CN(C)C(=O)Oc1ccc2c(c1)O/C(=C\c1cccc(Cl)c1)C2=O	–	40.7	–	–	–	31.8
CCN(CC)CCCOC(=O)C(OC(C)C)(c1ccccc1)c1ccccc1	–	42.0	–	–	–	–
COC(=O)C[C@]1(C(=O)OC)CN(C#N)N(c2ccc(Cl)cc2)C12c1ccccc1-c1ccccc12	–	46.3	–	–	–	–
CC(C)(O)[C@H]1O[C@H]2CC[C@@]3(C)[C@@](O)(CC[C@H]4Cc5c([nH]c6ccccc56)[C@@]43C)C2=CC1=O	–	47.3	–	–	–	41.0
Cc1cc(OC(=O)CCNC(=O)OC(C)(C)C)c2c3c(c(=O)oc2c1)CCC3	–	44.7	–	–	–	38.8
Cc1cc(C=C2C(=O)N(C)C(=S)N(C)C2=O)c(C)n1C1CCCC1	–	46.7	–	–	–	–
CN1C(=O)NC(=O)/C(=C/c2ccc([N+](=O)[O-])o2)C1=O	–	–	–	–	–	·
CCc1ccccc1NC(=O)CN1CCN(C(=O)COc2ccccc2C#N)CC1	–	–	–	–	–	·
CC(C)Oc1cccc(NC(=O)c2cccn(Cc3ccc4c(c3)OC(F)(F)O4)c2=O)c1	–	–	–	–	–	·
CCCCNS(=O)(=O)c1ccc(OCC(=O)N2CCN(Cc3ccc4c(c3)OCO4)CC2)cc1	–	–	–	–	–	·
COc1ccc(CC(C)Nc2cccc(F)c2)cc1 (configuration not stated)	–	–	–	–	–	·
Cc1ccc2[nH]c(C)c(CCNCc3cccnc3)c2c1	–	–	–	–	–	·
O=C(N/N=C/c1c(O)n(C2CCCCC2)c(=S)[nH]c1=O)c1ccccc1O	–	53.0	–	–	–	–
NC1=C([N+](=O)[O-])C(c2ccc3c(c2)OCO3)c2c(c3ccccc3oc2=O)O1 (configuration not stated)	–	–	–	–	–	·
CN(C)c1ccc(-[n+]2c(-c3ccccc3)cc(-c3ccccc3)cc2-c2ccccc2)cc1	–	51.8	–	–	–	37.2
SMILES	UPR XBP1 act	tim10-1 inh	tim23-1 inh	TIM10 inh	UPR CHOP act	tim10-1 conf	others
CCOP(=O)(OCC)/C(C#N)=C/c1ccc(Br)cc1	–	44.6	69.1	51.3	–	39.5	TIM10 conf=52.4;tim23-1 conf=55.5
O=C(Nc1cccc(C(F)(F)F)c1)c1cccn(Cc2ccc3c(c2)OC(F)(F)O3)c1=O	–	48.8	–	43.9	–	–	TIM10 conf=34.9
COC(=O)[C@@H]1[C@@H](C(=O)OC)C2(c3ccccc3-c3ccccc32)N(c2ccc(Cl)cc2)N1C#N	–	–	–	–	–	·
COC(=O)C1=C(c2ccccc2OCc2ccccc2)C[C@@H]2CC[C@H]1N2C(=O)NCCc1ccc(F)cc1	–	–	–	–	–	·
C[C@]12CCC3C(CC[C@H]4C[C@H](OC(=O)c5cccnc5)CC[C@]34C)C1CCC2=O (some centres not stated)	–	–	–	–	–	·
CC(C)(C)c1cc(C=C(C#N)C#N)cc(C(C)(C)C)c1O	–	77.8	61.9	69.8	–	82.3	TIM10 conf=82.8;tim23-1 conf=72.3
N#CC(C#N)=Cc1ccc(O)c(O)c1	–	–	–	–	–	·
c1ccc(-c2cc(-c3ccccc3)[n+](-c3ccccc3)c(-c3ccccc3)c2)cc1	–	–	–	–	–	·
CN(C)C(=O)Oc1ccc2c(c1)O/C(=C\c1ccc(Cl)cc1)C2=O	–	–	–	–	–	·
Cc1ccccc1N1CCN(Cc2ccc3c(c2)OCO3)CC1	–	–	–	–	–	·
Nc1c(C(=O)OCc2ccccc2)c2nc3ccccc3nc2n1Cc1cccs1	–	45.2	–	–	–	–
CN(C)C(=O)Oc1ccc2oc(=O)cc(-c3cc4ccccc4o3)c2c1	–	–	–	–	–	–
CCOC(=O)N(c1ccccc1)P1(=S)OCC(C)O1 (configuration not stated)	–	50.0	–	–	–	–
O=C1NC(=O)N(c2ccccc2)C(=O)/C1=C\c1ccc([N+](=O)[O-])o1	–	–	–	–	–	·
O=C(N/N=C/c1c(O)n(C2CCCCC2)c(=S)[nH]c1=O)c1ccccc1	–	–	–	–	–	·
CCOC(C(=O)OCCCN(CC)CC)(c1ccccc1)c1ccccc1	–	–	–	–	–	·
O=C(Nc1ccc(C(F)(F)F)cc1)c1cccn(Cc2ccc3c(c2)OC(F)(F)O3)c1=O	–	45.8	–	–	–	–
COCCN(C(=O)COC(=O)Cc1ccccc1)c1c(N)n(Cc2ccccc2)c(=O)[nH]c1=O	–	–	–	–	–	·
O=c1oc2ccccc2c(O)c1[C@H]1c2ccc(O)cc2Oc2c1c(=O)oc1ccccc21	–	52.7	56.7	68.5	–	58.1	TIM10 conf=59.3;tim23-1 conf=47.9
Cc1[nH]n(-c2ccccc2)c(=O)c1C(c1ccc([N+](=O)[O-])cc1)c1c(C)[nH]n(-c2ccccc2)c1=O	–	55.6	–	46.2	–	43.8	TIM10 conf=33.0
CN1C(=O)NC(=O)/C(=C/c2ccc([N+](=O)[O-])s2)C1=O	–	73.8	70.5	89.6	–	67.2	TIM10 conf=44.0;tim23-1 conf=79.7

Bioassay records (PubChem)
